Compound activity (PubChem BioAssay)
NRP1-CendR mod = modulators of CendR peptide binding to NRP-1, primary screen, biochemical, fluorescence polarization, uHTS | FAM-RPARPAR peptide binding to NRP-1 | inhibition, % at 25 µM | 360,000 tested, 0.85% active | AID 602438, 2012;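 active = inhibition or corrected inhibition above about 18%, plus a signal ratio from 0.5 to 1.5, limit read from the data, passing the limit was not always enough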
CRFBP-R2 block = antagonists of CRF-BP/CRF-R2 complex, primary screen, cell-based, HEK293, calcium dye fluorescence, uHTS; 350,000 tested, 0.59% active; CRF-induced calcium fluorescence; inhibition, % at 11.8 µM; AID 588475, 2011;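 active = inhibition of the ligand-induced calcium signal above about 50% at the single tested concentration, limit read from the data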
KLK7 zymogen act = proKLK7 zymogen activators, primary screen, biochemical, fluorescence intensity; Kallikrein-7 (Homo sapiens), P49862; purified proKLK7, EDANS-DABCYL substrate fluorescence; 100% is mature enzyme control, 0% vehicle; activation, % at 7 µM; 370,000 tested, 0.9% active;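 active = activation above the mean of all tested compounds plus 3 SD, computed per campaign excluding outliers beyond control limits, cut at about 13% in these data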
Target sequence (P49862 whole entry, looked up): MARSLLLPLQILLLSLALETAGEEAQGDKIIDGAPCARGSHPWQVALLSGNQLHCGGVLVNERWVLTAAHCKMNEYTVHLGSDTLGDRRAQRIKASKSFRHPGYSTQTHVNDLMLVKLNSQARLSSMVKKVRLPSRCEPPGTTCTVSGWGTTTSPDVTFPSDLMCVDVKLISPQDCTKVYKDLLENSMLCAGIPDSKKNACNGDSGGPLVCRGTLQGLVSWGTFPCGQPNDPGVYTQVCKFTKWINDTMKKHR
CRFBP-R2 agonist = agonists of CRF-BP/CRF-R2 complex, primary screen, cell-based, HEK293, calcium dye fluorescence, uHTS; 350,000 tested, 0.46% active; activation, % at 13.2 µM; AID 588473, 2011; calcium dye fluorescence (FLIPR); percent of saturating CRF peptide response;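 active = activation of at least 50%, plus an integration ratio under a set limit after plate pattern correction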;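 note: plate controls were neutral control wells without compound for no effect and CRF at EC100 for full effect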
DDE Tn6 FP inh = inhibitors of Tn6 peptide binding to fibrin DD(E), primary screen, biochemical, fluorescence polarization, human fibrin, Tn6 probe | Fibrinogen beta chain (Homo sapiens), P02675 | Fibrin DD(E) TRITC-Tn6 fluorescence polarization displacement | inhibition, % at 8.3 µM | 370,000 tested, 0.21% active | AID 720509, 2013;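 active = inhibition above a per-campaign cutoff: mean of compounds within control limits plus 3 SD, cut at about 15% in these data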;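 note: 0% = median of all compound wells on the plate and 100% = blocking peptide control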
DDE Tn7 FP inh = inhibitors of Tn7 peptide binding to fibrin DD(E), primary screen, biochemical, fluorescence polarization, human fibrin, Tn7 probe | FP displacement of FITC-Tn7 peptide from fibrin DD(E); 0% = median of compound wells per plate | inhibition, % at 8.3 µM | 370,000 tested, 0.13% active | Fibrinogen beta chain (Homo sapiens), P02675;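 active = inhibition above the mean of compounds falling within the control limits plus 3 SD of them, cut at about 14% in these data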;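 note: 0% = plate median of compound wells and 100% = 10 µM Aha-Tn7 peptide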
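Also added: labelled Tn7 tracer, 0.1 µM; Assay system: human fibrin DD(E) protein; Amount: 2 µM fibrin DD(E); Schedule: 10 min compound pre-incubation, 3 h probe incubation at room temperature; Repeats: one replicate per compound; Read-out basis: percent inhibition; Measured by: fluorescence polarization of the labelled Tn7 tracer.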
* = called active by the depositor; / = no result shown; ! = repeats disagree. Hits are enriched below; roughly 2.9% of the tested compounds scored in any of these assays.

SMILES	NRP1-CendR mod	CRFBP-R2 block	KLK7 zymogen act	CRFBP-R2 agonist	DDE Tn6 FP inh	DDE Tn7 FP inh
OC(CN1C2=NCCN2c2ccccc21)c1ccc2c(c1)OCO2 (stereo not drawn)	9	52*	-1	3	5	0
CCN(CC)c1ccc2c(Cl)cc(=O)oc2c1	/	10	3	-1	-1	-8
Cc1cc(N2CCOCC2)nc(N)n1	2	-61	0	164*	1	0
O=C(CC1C(=O)NCCN1Cc1cccc(Oc2ccccc2)c1)NCCCn1cccn1 (stereo not drawn)	23*	-4	0	4	0	0
CCN1CCCCC(NC(C)=O)C1=O (stereo not drawn)	/	/	0	/	-5	1
Cc1c(C(=O)OCC[N+]2(C)CCCCC2)oc2ccccc12	48*	-12	-1	1	-8	4
CCc1c(-c2ccccc2Br)ncn1CCc1ccccc1OC	/	/	1	/	-1	3
Cc1c(-n2c(CN3C(=O)c4ccccc4C3=O)nc3ccccc3c2=O)c(=O)n(-c2ccccc2)n1C	26*	-14	-1	-1	5	1
Cc1[nH]c2ccccc2c1SCCNC(=O)c1ccc(S(=O)(=O)N2CCCC2)cc1	12	114*	0	-4	-7	0
COC(=O)C1CN(Cc2ccc(C)cc2)CCS(=O)(=O)N1Cc1cn(Cc2ccc(Cl)cc2)nn1 (stereo not drawn)	/	/	1	/	13	5
CC1(c2ccc(Cl)cc2)NC(=O)N(CC(=O)Nc2ccc3c(c2)OCO3)C1=O (stereo not drawn)	35*	-29	0	19	-6	3
CCCCC(C(=O)O)C(C)CC(=O)Nc1nncs1 (stereo not drawn)	7	77*	1	3	-1	-5
CCCn1c(C)nc2c(c1=O)c1nc3ccccc3nc1n2-c1ccccc1	6	-7	0	-1	-5	7
Cc1ccnc(N2CCC(C(=O)Nc3ccc4c(c3)OCCO4)CC2)n1	25*	1	0	1	-4	-2
C[C@H](CO)N1C[C@H](C)[C@H](CN(C)S(=O)(=O)c2cn(C)cn2)Oc2ccc(NC(=O)Nc3ccc(C(F)(F)F)cc3)cc2CC1=O	1	-6	0	2	-14	0
CC(C)CN1CCN(Cc2cccc3nccnc23)CC1CCO (stereo not drawn)	-8	74*	0	0	-5	-3
CC1=C(C(=O)OC(C)C)C(c2cccnc2)C2=C(CC(C)(C)CC2=O)N1 (stereo not drawn)	-2	-1	7	-3	1	-4
CN(C)S(=O)(=O)c1ccc(C(=O)OCC(=O)Nc2ccc(OC(F)F)cc2)cc1	-2	96*	0	3	5	-2
CCCOc1nccc2c1n(C)c(=O)n2C	/	/	0	/	0	-2
CC1(C(=O)NS(=O)(=O)c2ccccc2)CCN1C(=O)c1ccc(C2CCCCC2)cc1 (stereo not drawn)	-3	/	0	/	1	-3
Cc1noc(C(F)(F)F)c1C(=O)NNC(=O)c1cccc(C(F)(F)F)c1	-4	114*	0	2	2	-3
COC(=O)[C@]12C[C@H](CC(=O)NCCc3ccccc3OC)C(=O)N(Cc3ccc(Cl)cc3Cl)C1=C[C@H](COCc1ccccc1)O[C@@H]2C	/	/	1	/	-8	2
O=c1cc(CN2CCCCC2)c2c(ccc3ccccc32)o1	3	/	-1	/	4	-6
Cn1c(SCC(=O)NNC(=O)c2ccccc2)nnc1C1CC1	24*	14	0	0	6	-7
CC(C)OC(=O)C1=CNCC(C)(C)c2c1[nH]c1cc(F)ccc21	/	/	/	/	1	7
SMILES	NRP1-CendR mod	CRFBP-R2 block	KLK7 zymogen act	CRFBP-R2 agonist	DDE Tn6 FP inh	DDE Tn7 FP inh
c1ccc(CC2CCN(C3=Nc4cccc5cccc3c45)CC2)cc1	-60	-39	/	10	/	/
O=[N+]([O-])c1cc(-c2ccccc2)cc([N+](=O)[O-])c1O	17	65*	-1	1	-2	-1
O=C(OCC(=O)N1CCN(C(=O)c2ccco2)CC1)c1cc(-c2ccco2)nc2ccccc12	-25	11	/	0	/	/
COc1ccc(C2N(Cc3ccccc3)CC(=O)N2/N=C(\C)c2ccccc2)cc1 (stereo not drawn)	-5	81*	0	1	-4	-8
O=C(CSc1nc(C(F)(F)F)cc(=O)[nH]1)N1CCCCCC1	0	9	0	-2	-3	-2
O=C(OCc1nnc(-c2ccc(Cl)cc2)o1)c1ccc(O)cc1	29*	18	0	1	4	2
Cc1ccccc1S(=O)(=O)Nc1nc2ccccc2nc1NCCO	31*	-8	2	-1	0	-6
Cc1ccccc1Cn1cccc1/C=C1/C(=N)N2C=CSC2=NC1=O	-123	55*	2	-1	6	-1
COc1ccc(/C=C/S(=O)(=O)NC2CCCC2)c(CNC(=O)OC(C)(C)C)c1	/	/	0	/	-2	1
CC(C)Cn1c(CN2C(=O)c3ccccc3C2=O)nc2ccccc2c1=O	8	-15	0	4	-2	1
COc1ccc(Cn2c(N)c(C#N)c3nc4ccccc4nc32)cc1	-42	-19	7	-3	0	0
Oc1[nH]c2ccccc2c1N=Nc1ccccc1F	132	-77	0	145*	-4	-5
CCOc1ccc(CCNC(=O)c2ccc3[nH]ccc3c2)cc1OCC	/	/	/	/	1	4
Cn1c(SCc2ccc(C(C)(C)C)cc2)nnc1-c1ccco1	/	/	0	/	11	-7
COc1ccc(CNc2cc(C)ccc2C)c(OC)c1OC	-6	33	0	1	3	-8
Cc1ccc(CCNC(=O)C2CCC(=O)N2C2CCCC2)cc1 (stereo not drawn)	8	62*	0	-1	-9	-2
O=C(Nc1ccc(NC(=O)C2CC2)nc1)c1cnccn1	19*	8	0	0	-3	5
Cc1c(C(=O)Nc2ccc(OC(F)(F)F)cc2)sc2nc3n(c(=O)c12)CCC3	44*	-10	-3	0	5	4
Cc1onc(-c2ccccc2)c1C(=O)NNC(=O)c1ccccc1O	7	2	0	-1	4	7
O=C(Nc1ccc(F)cc1)Nc1c(-c2ccccc2)nc2ncccn12	/	/	8	/	1	3
